The results in this text go back to ChEMBL document CHEMBL1151981, “Bioactive pyridine-N-oxide disulfides from Allium stipitatum” (J Nat Prod, 2009).

One experiment concerns Mycolicibacterium phlei. In words: Antibacterial activity against Mycobacterium phlei after 72 hrs. The experiment is classed as functional. The procedure, abridged: (§1)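 Fast-growing mycobacteria obtained from NCTC; cultures grown on Columbia blood agar with 7% defibrinated horse blood at 37 °C for 72 h before MIC determination. Ethambutol and isoniazid served as positive controls.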

Experiment [1] relates to Mycolicibacterium smegmatis. The experiment is described as follows: Antibacterial activity against Mycobacterium smegmatis after 72 hrs. The experiment is classed as functional. The procedure, abridged:
as §1

Experiment [2] has as its system Mycolicibacterium fortuitum. The experiment is described as follows: Antibacterial activity against Mycobacterium fortuitum after 72 hrs. Format: functional. The procedure, abridged:
as §1

Experiment [3] concerns Staphylococcus aureus. In words: Antibacterial activity against Staphylococcus aureus EMRSA15 after 72 hrs. Format: functional. The settings on record: EMRSA15, 72 h. An outline of the steps: (§2)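 S. aureus strains tested in a MIC assay; norfloxacin and oxacillin used as positive controls.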
Experiment [4] relates to Staphylococcus aureus. In words: Antibacterial activity against Staphylococcus aureus SA1199B overexpressing NorA efflux pump after 72 hrs. The experiment is classed as functional.
Experiment [5] concerns Staphylococcus aureus. The experiment is described as follows: Antibacterial activity against tetracycline-effluxing Staphylococcus aureus XU212 after 72 hrs. The experiment is classed as functional. The settings on record: XU212, 72 h. The procedure, abridged: as §2
Experiment [6] concerns Mycobacterium tuberculosis. The experiment is described as follows: Upregulation of Rv1335 RNA expression in Mycobacterium tuberculosis H37Rv ATCC 27294 at 2 to 10 ug/ml after 6 hrs by microarray analysis. Format: functional, organism-based. The procedure, abridged:
(§3)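 H37Rv grown in 7H9 with 0.2% glycerol, 0.5% BSA fraction V, 0.05% Tween 80, 0.08% NaCl and 0.2% glucose to OD650 0.3. Treated with 2, 5 or 10 µg/mL compound, or matching DMSO, for 6 h. RNA isolated, labelled cDNA hybridised to microarrays. Predictive genes found by class prediction analysis.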

In experiment [7] the test system is Mycobacterium tuberculosis. The experiment is described as follows: Upregulation of clpB RNA expression in Mycobacterium tuberculosis H37Rv ATCC 27294 at 2 to 10 ug/ml after 6 hrs by microarray analysis. Format: functional, organism-based. An outline of the steps:
as §3

Experiment [8] deals with Mycobacterium tuberculosis. The experiment is described as follows: Upregulation of sigH RNA expression in Mycobacterium tuberculosis H37Rv ATCC 27294 at 2 to 10 ug/ml after 6 hrs by microarray analysis. Format: functional, organism-based. An outline of the steps: as §3
Experiment [9] relates to Mycobacterium tuberculosis. In words: Effect on trxB2 RNA expression in Mycobacterium tuberculosis H37Rv ATCC 27294 at 2 to 10 ug/ml after 6 hrs by microarray analysis. Format: functional, organism-based. The procedure, abridged: as §3
Experiment [10] has as its system Mycobacterium tuberculosis. The experiment is described as follows: Upregulation of Rv3463 RNA expression in Mycobacterium tuberculosis H37Rv ATCC 27294 at 2 to 10 ug/ml after 6 hrs by microarray analysis. Format: functional, organism-based. The procedure, abridged: as §3
In experiment [11] the test system is Mycobacterium tuberculosis. The experiment is described as follows: Effect on trxC RNA expression in Mycobacterium tuberculosis H37Rv ATCC 27294 at 2 to 10 ug/ml after 6 hrs by microarray analysis. The experiment is classed as functional, organism-based. The procedure, abridged:
as §3

Experiment [12] relates to Mycobacterium tuberculosis. The experiment is described as follows: Upregulation of hsp RNA expression in Mycobacterium tuberculosis H37Rv ATCC 27294 at 2 to 10 ug/ml after 6 hrs by microarray analysis. The experiment is classed as functional, organism-based. An outline of the steps:
as §3

In experiment [13] the test system is Mycobacterium tuberculosis. In words: Upregulation of Rv0331 RNA expression in Mycobacterium tuberculosis H37Rv ATCC 27294 at 2 to 10 ug/ml after 6 hrs by microarray analysis. The experiment is classed as functional, organism-based. An outline of the steps: as §3
For experiment [14], the system named is Mycobacterium tuberculosis. The experiment is described as follows: Upregulation of dnaK RNA expression in Mycobacterium tuberculosis H37Rv ATCC 27294 at 2 to 10 ug/ml after 6 hrs by microarray analysis. Format: functional, organism-based. An outline of the steps: as §3
The test system of experiment [15] is Mycobacterium tuberculosis. In words: Upregulation of Rv1334 RNA expression in Mycobacterium tuberculosis H37Rv ATCC 27294 at 2 to 10 ug/ml after 6 hrs by microarray analysis. Format: functional, organism-based. An outline of the steps:
as §3

Experiment [16] concerns Mycobacterium tuberculosis. In words: Upregulation of dnaJ RNA expression in Mycobacterium tuberculosis H37Rv ATCC 27294 at 2 to 10 ug/ml after 6 hrs by microarray analysis. Format: functional, organism-based. An outline of the steps:
as §3

Experiment [17] has as its system Mycobacterium tuberculosis. In words: Upregulation of Rv3054c RNA expression in Mycobacterium tuberculosis H37Rv ATCC 27294 at 2 to 10 ug/ml after 6 hrs by microarray analysis. The experiment is classed as functional, organism-based. An outline of the steps:
as §3

Experiment [18] relates to Mycobacterium tuberculosis. In words: Antibacterial activity against Mycobacterium tuberculosis infected in GKO C57BL/6 mouse assessed as bacterial number in spleen at 25 mg/kg/day administered 14 days postinfection via oral gavage for nine consecutive days measured on day 24 postinfection. The experiment is classed as functional. An outline of the steps: (§4)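 Female GKO C57BL/6 mice, 8–10 weeks old, infected by low-dose aerosol with M. tuberculosis Erdman (50–100 CFU uptake confirmed day 1). Daily oral gavage in 0.5% methyl cellulose from day 14 for nine consecutive days; isoniazid given at 25 mg/kg/day. Five mice per group, with untreated and pretreatment controls. Lung and spleen CFU log-transformed; one-way ANOVA with Tukey test.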

Experiment [19] relates to Mycobacterium tuberculosis. In words: Antibacterial activity against Mycobacterium tuberculosis infected in GKO C57BL/6 mouse assessed as bacterial number in lung at 25 mg/kg/day administered 14 days postinfection via oral gavage for nine consecutive days measured on day 24 postinfection. The experiment is classed as functional. An outline of the steps:
as §4

Experiment [20] relates to Mycobacterium tuberculosis. In words: Antibacterial activity against Mycobacterium tuberculosis H37Rv ATCC 27294 assessed as decrease in viable bacterial counts at 0.01 to 5 ug/ml after 14 days by spot-culture growth inhibition assay. The experiment is classed as functional, organism-based. An outline of the steps: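 Mid-exponential cultures (BCG rotated in 7H9/ADC/Tween 80; H37Rv standing in 7H9/OADC/Tween 80) diluted to 10³ cells/mL. 5 µL spotted onto 7H10 agar with 10% OADC containing compound at 0.01, 0.1, 0.5, 1 and 5 µg/mL. Incubated at 37 °C for 14 days. MIC taken as lowest concentration with no growth; no-compound well as growth control.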

Another experiment relates to A549. In words: Cytotoxicity against human A549 cells after 96 hrs by sulforhodamine B assay. The experiment is classed as functional, cell-based. The settings on record: A549, 96 h. The procedure, abridged: (§5)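 SRB assay. Cells seeded at 4000/well in DMEM and allowed to attach overnight at 37 °C, 5% CO2. Exposed in quadruplicate to freshly made compound, 0.1–25 µM, for 96 h. Fixed with ice-cold 10% TCA for 30 min, stained with 0.4% SRB in 1% acetic acid for 15 min. Absorbance read at 540 nm as % of untreated control; IC50 derived from means.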

Experiment [21] is described as follows: Cytotoxicity against human WI38 cells after 96 hrs by sulforhodamine B assay. The experiment is classed as cell-based. The settings on record: WI-38, 96 h. The procedure, abridged: as §5
In general terms: The SRB assay estimates cell density from bound dye.

Experiment [22] concerns Mycolicibacterium smegmatis. The experiment is described as follows: Antibacterial activity against Mycobacterium smegmatis mc2 2700 after 72 hrs. Format: functional. The settings on record: mc2 2700, 72 h.
A further experiment relates to MCF7. The experiment is described as follows: Cytotoxicity against human MCF7 cells after 96 hrs by sulforhodamine B assay. The experiment is classed as functional, cell-based. The settings on record: MCF7, 96 h. The procedure, abridged:
as §5

Molecules are shown by their SMILES. In brackets after ≈: the same amount, converted by molar mass. Activity calls are given as the source filed them. No cut-off for these calls is given here.

`[O-][n+]1ccccc1SSc1cccc[n+]1[O-]` [DIPYRITHIONE]: the MIC – broadly, the least concentration at which growth counts as inhibited – in the experiment with Mycolicibacterium phlei came out at 16 µg/mL (≈ 63.4 µM); in [1] it was 16 µg/mL (≈ 63.4 µM); in experiment [2], 16 µg/mL (≈ 63.4 µM); with Staphylococcus aureus [3] it was 0.5 µg/mL (≈ 1.98 µM); with Staphylococcus aureus [4] it was 1 µg/mL (≈ 3.96 µM); in the experiment with Staphylococcus aureus [5], 1 µg/mL (≈ 3.96 µM).
Take `Oc1cccc2cccnc12`: the result in [6], in [7], in experiment [8], in [9], in experiment [10] and in experiment [11] was Active. The result in experiment [12], in experiment [13], in [14], in [15], in experiment [16] and in experiment [17] was Active.
As to `CSSc1ccccn1`, the MIC is 16 µg/mL (≈ 102 µM) in the experiment on Mycolicibacterium phlei; 8 µg/mL (≈ 50.9 µM) in experiment [1]; 8 µg/mL (≈ 50.9 µM) in [2]; 2 µg/mL (≈ 12.7 µM) with Staphylococcus aureus [3]; 2 µg/mL (≈ 12.7 µM) in the experiment on Staphylococcus aureus [4]; 4 µg/mL (≈ 25.4 µM) in the experiment on Staphylococcus aureus [5].
Take `CSSc1ccc2ccccc2n1`: the MIC in the experiment with Mycolicibacterium phlei is 8 µg/mL (≈ 38.6 µM); in experiment [1], 8 µg/mL (≈ 38.6 µM); in [2], 4 µg/mL (≈ 19.3 µM); against Staphylococcus aureus [3], 4 µg/mL (≈ 19.3 µM); against Staphylococcus aureus [4] it was 4 µg/mL (≈ 19.3 µM); in the experiment on Staphylococcus aureus [5] it was 4 µg/mL (≈ 19.3 µM).
Turning to `NNC(=O)c1ccncc1` [ISONIAZID], the log10cfu is 2.16 in [18] and 5.33 in [19]. Besides, the MIC came out at 128 µg/mL (≈ 933 µM) against Mycolicibacterium phlei, 0.25 µg/mL (≈ 1.82 µM) in [1] and 0.25 µg/mL (≈ 1.82 µM) in experiment [2].
As to `CSSc1ccccc1`, the MIC is > 128 µg/mL against Mycolicibacterium phlei; 64 µg/mL (≈ 410 µM) in experiment [1]; > 128 µg/mL in experiment [2]; > 128 µg/mL in the experiment with Staphylococcus aureus [3]; 128 µg/mL (≈ 819 µM) against Staphylococcus aureus [4]; > 128 µg/mL against Staphylococcus aureus [5].
On to `CC1=CC(=O)c2ccccc2C1=O`, for which the outcome in experiment [6], in experiment [7], in [8], in [9], in experiment [10] and in experiment [11] was Active. Also, the result in experiment [12], in experiment [13], in experiment [14], in experiment [15], in experiment [16] and in [17] was Active.
`CSSc1ncccn1`: the MIC was 16 µg/mL (≈ 101 µM) with Mycolicibacterium phlei; 8 µg/mL (≈ 50.6 µM) in experiment [1]; 8 µg/mL (≈ 50.6 µM) in experiment [2]; 2 µg/mL (≈ 12.6 µM) in the experiment with Staphylococcus aureus [3]; 2 µg/mL (≈ 12.6 µM) in the experiment with Staphylococcus aureus [4]; 4 µg/mL (≈ 25.3 µM) with Staphylococcus aureus [5].
On to `CCn1cc(C(=O)O)c(=O)c2cc(F)c(N3CCNCC3)cc21` [NORFLOXACIN], for which the values for the MIC with Staphylococcus aureus [3], in the experiment on Staphylococcus aureus [4] and in the experiment with Staphylococcus aureus [5] were 0.5 µg/mL (≈ 1.57 µM), 32 µg/mL (≈ 100 µM) and 16 µg/mL (≈ 50.1 µM), respectively.
For `Cc1onc(-c2ccccc2)c1C(=O)N[C@@H]1C(=O)N2[C@@H]1SC(C)(C)[C@@H]2C(=O)O` [OXACILLIN] the same measures were 32 µg/mL (≈ 79.7 µM), 0.25 µg/mL (≈ 0.623 µM) and 128 µg/mL (≈ 319 µM).
As to `CSSc1cccs1`, the MIC against Mycolicibacterium phlei was > 128 µg/mL; in experiment [1], 64 µg/mL (≈ 394 µM); in experiment [2], > 128 µg/mL; in the experiment with Staphylococcus aureus [3] it was > 128 µg/mL; in the experiment on Staphylococcus aureus [4], 128 µg/mL (≈ 789 µM); against Staphylococcus aureus [5], > 128 µg/mL.
On to `CC[C@@H](CO)NCCN[C@@H](CC)CO` [ETHAMBUTOL], for which the MIC was 2 µg/mL (≈ 9.79 µM) in the experiment on Mycolicibacterium phlei, 32 µg/mL (≈ 157 µM) in experiment [1] and 2 µg/mL (≈ 9.79 µM) in experiment [2].
For the compound `CSCSSc1cccc[n+]1[O-]`, the result in experiment [20] was Active. The MIC against Mycolicibacterium phlei stood at 2 µg/mL (≈ 9.12 µM); in experiment [1], 4 µg/mL (≈ 18.2 µM); in [2], 8 µg/mL (≈ 36.5 µM); in the experiment with Staphylococcus aureus [3], 0.5 µg/mL (≈ 2.28 µM); in [22] it was 4 µg/mL (≈ 18.2 µM); against Staphylococcus aureus [4], 1 µg/mL (≈ 4.56 µM). Also, the MIC in the experiment with Staphylococcus aureus [5] was determined as 1 µg/mL (≈ 4.56 µM). For the same compound, the IC50 (commonly the concentration that gives 50% inhibition) in the experiment on A549 amounted to 780 nM; in experiment [21] it was 890 nM; in the experiment with MCF7, 390 nM.
